Measurements published in ChEMBL document CHEMBL5344453, “Selective Recognition of c-KIT 1 G-Quadruplex by Structural Tuning of Heteroaromatic Scaffolds and Side Chains” (ACS Med Chem Lett, 2024).
Calls of active or inactive are those of the source. The calls are words filed in the database; no cut-off is given here.

Columns and labels:
[1] = test system: MCF7; assay: Cytotoxicity against human MCF7 cells assessed as cell viability measured after 24 hrs by XTT formazan assay; assay type: functional, cell-based; details: MCF7, 24 h
[2] = Reduction of c-KIT oncogene expression in human K562 cells transfected with c-KIT plasmid construct assessed as reduction in luciferase expression at 5.5 uM measured after 36 hrs by luciferase reporter assay; assay type: functional
Procedure, shortened: (§1)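 K562 cells were transfected with luciferase plasmids carrying the c-KIT, c-MYC or BCL-2 promoter G4. They were then treated with ligand (3 and 6 μM or 5.5 and 11 μM), and relative luciferase expression was measured.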

[3] = Induction of cell permeation in human c-KIT-positive K562 cell membrane assessed as fold increase in (G- quadruplex/antibody complex) BG4 foci at 5.5 uM measured after 24 hrs by immunofluorescence assay; assay type: functional
Procedure, shortened: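 K562 cells were treated with ligand (3 or 5.5 μM) and immunostained with G4-specific antibody BG4. Nuclear BG4 foci were counted by confocal microscopy and expressed relative to untreated cells.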

[4] = Reduction of c-MYC oncogene expression in human K562 cells transfected with c-MYC plasmid construct assessed as reduction in luciferase expression at 5.5 uM measured after 36 hrs by luciferase reporter assay; assay type: functional
Procedure, shortened: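 Promoter luciferase reporter: K562 cells transfected with a c-MYC promoter G4-containing luciferase-expressing plasmid, then ligand-treated at two doses each (3 and 6 μM, or 5.5 and 11 μM); read-out as relative luciferase expression, reported as percent reduction.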

[5] = test system: K562; assay: Induction of apoptosis in human K562 cells assessed as apoptosis at 5.5 uM incubated for 24 hrs by FITC-Annexin V and PI analysis; assay type: functional
Procedure, shortened: (§2)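 K562 cells were treated with ligand (3 and 6 μM or 5.5 and 11 μM) and dual-stained with annexin V and PI. Early and late apoptotic populations were quantified by flow cytometry dot plot analysis.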

[6] = Effect on proto-oncogene expression in human c-KIT-positive K562 cells assessed as upregulation in c-MYC oncogene expression at 11 uM measured after 24 hrs by qRT-PCR analysis relative to control; assay type: functional
Procedure, shortened: (§3)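 K562 cells treated 24 h at two doses per ligand (3 and 6 μM, 5.5 and 11 μM; positive control 2 and 4 μM). c-KIT, c-MYC and BCL-2 mRNA measured by qRT-PCR and normalized to housekeeping gene 18s, relative to untreated control.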

[7] = Effect on proto-oncogene expression in human c-KIT-positive K562 cells assessed as upregulation in c-MYC oncogene expression at 5.5 uM measured after 24 hrs by qRT-PCR analysis relative to control; assay type: functional; procedure, shortened: as §3
[8] = test system: Quadruplex DNA; assay: Stabilization of G-quadruplex h-TELO 5-FAM-TTGGGTTAGGGTTAGGGTTAGGGA-TAMRA-3 (unknown origin) assessed as change in melting temperature at 1 uM incubated for 1 hr in dark condition by FRET-based melting assay; assay type: nucleic-acid assay
Procedure, shortened: (§4)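 FRET melting of dual-fluorophore-tagged oligonucleotides (200 nM) in 60 mM potassium cacodylate buffer, pH 7.4, with ligand at 1 μM; ΔTm taken against the ligand-free oligonucleotide Tm as control.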

[9] = test system: Quadruplex DNA; assay: Stabilization of G-quadruplex c-KIT2 5-FAM-GGGCGGGCGCGAGGGAGGGG-TAMRA-3 (unknown origin) assessed as change in melting temperature at 1 uM incubated for 1 hr in dark condition by FRET-based melting assay; assay type: nucleic-acid assay; procedure, shortened: as §4
[10] = test system: Quadruplex DNA; assay: Stabilization of G-quadruplex BCL2 5-FAM-AGGGGCGGGCGCGGGAGGAAGGGGGCGGGAGCGGGGCTG-TAMRA-3 (unknown origin) assessed as change in melting temperature at 1 uM incubated for 1 hr in dark condition by FRET-based melting assay; assay type: nucleic-acid assay; procedure, shortened: as §4
[11] = Reduction of BCL-2 oncogene expression in human K562 cells transfected with BCL-2 plasmid construct assessed as reduction in luciferase expression at 11 uM measured after 36 hrs by luciferase reporter assay; assay type: functional; procedure, shortened: as §1
[12] = test system: Quadruplex DNA; assay: Stabilization of G-quadruplex VEGF 5-FAM-CGGGGCGGGCCGGGGGCGGGGT-TAMRA-3 (unknown origin) assessed as change in melting temperature at 1 uM incubated for 1 hr in dark condition by FRET-based melting assay; assay type: nucleic-acid assay; procedure, shortened: as §4
[13] = test system: Quadruplex DNA; assay: Stabilization of G-quadruplex c-MYC 5-FAM-TGGGGAGGGTGGGGAGGGTGGGGAAGG-TAMRA- 3 (unknown origin) assessed as change in melting temperature at 1 uM incubated for 1 hr in dark condition by FRET-based melting assay; assay type: nucleic-acid assay; procedure, shortened: as §4
[14] = Effect on proto-oncogene expression in human c-KIT-positive K562 cells assessed as upregulation in BCL-2 oncogene expression at 5.5 uM measured after 24 hrs by qRT-PCR analysis relative to control; assay type: functional; procedure, shortened: as §3
[15] = Reduction of BCL-2 oncogene expression in human K562 cells transfected with BCL-2 plasmid construct assessed as reduction in luciferase expression at 5.5 uM measured after 36 hrs by luciferase reporter assay; assay type: functional; procedure, shortened: as §1
[16] = Reduction of c-KIT protein expression in human K562 cells at 5.5 uM measured after 24 hrs by Western blotting analysis relative to control; assay type: functional
Procedure, shortened: (§5)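 K562 cells were treated with ligand (3 and 6 μM or 5.5 and 11 μM). c-KIT protein was measured by Western blot with GAPDH as the housekeeping reference, relative to control.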

[17] = test system: K562; assay: Induction of cell cycle arrest in human K562 cells assessed as accumulation at G0/G1 phase at 5.5 to 11 uM incubated for 24 hrs by propidium iodide based assay; assay type: functional; details: dose 5.5-11 µM
Procedure, shortened: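 K562 cells were treated with ligand (3 and 6 μM or 5.5 and 11 μM) and stained with propidium iodide. The fraction of cells in each cell-cycle phase was determined by flow cytometry.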

[18] = test system: Quadruplex DNA; assay: Stabilization of G-quadruplex c-KIT1 5-FAM-GGGAGGGCGCTGGGAGGAGGG-TAMRA-3 (unknown origin) assessed as change in melting temperature at 1 uM incubated for 1 hr in dark condition by FRET-based melting assay; assay type: nucleic-acid assay; procedure, shortened: as §4
[19] = test system: Quadruplex DNA; assay: Stabilization of fluorophore tagged G-quadruplex c-KIT1 (unknown origin) assessed as change in melting temperature in presence of 0 to 100 equiv calf thymus DNA at 1 uM incubated for 1 hr in dark condition by competitive FRET-based melting assay; assay type: nucleic-acid assay
Procedure, shortened: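 Competitive FRET melting with fluorophore-labeled c-KIT 1 G-quadruplex and 1 μM ligand. Unlabeled calf thymus DNA was added at 0, 1, 5, 10, 50 and 100 molar equivalents over the labeled DNA, and ΔTm was monitored.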

[20] = test system: K562; assay: Attenuation of proto-oncogene expression in human c-KIT-positive K562 cells assessed as reduction in c-KIT oncogene expression at 11 uM measured after 24 hrs by qRT-PCR analysis relative to control; assay type: functional; procedure, shortened: as §3
[21] = test system: K562; assay: Attenuation of proto-oncogene expression in human c-KIT-positive K562 cells assessed as reduction in c-KIT oncogene expression at 5.5 uM measured after 24 hrs by qRT-PCR analysis relative to control; assay type: functional; procedure, shortened: as §3
[22] = Cytotoxicity against HEK293 cells assessed as cell viability measured after 24 hrs by XTT formazan assay; assay type: toxicity, cell-based; details: human
[23] = Effect on proto-oncogene expression in human c-KIT-positive K562 cells assessed as down regulation in BCL-2 oncogene expression at 11 uM measured after 24 hrs by qRT-PCR analysis relative to control; assay type: functional; procedure, shortened: as §3
[24] = test system: K562; assay: Cytotoxicity against human c-KIT-positive K562 cells assessed as cell viability measured after 24 hrs by XTT formazan assay; assay type: functional, cell-based; details: K562, 24 h
[25] = test system: K562; assay: Induction of apoptosis in human K562 cells assessed as apoptosis at 11 uM incubated for 24 hrs by FITC-Annexin V and PI analysis; assay type: functional; procedure, shortened: as §2
[26] = Reduction of c-MYC oncogene expression in human K562 cells transfected with c-MYC plasmid construct assessed as reduction in luciferase expression at 11 uM measured after 36 hrs by luciferase reporter assay; assay type: functional; procedure, shortened: as §1
[27] = Reduction of c-KIT oncogene expression in human K562 cells transfected with c-KIT plasmid construct assessed as reduction in luciferase expression at 11 uM measured after 36 hrs by luciferase reporter assay; assay type: functional; procedure, shortened: as §1
[28] = Reduction of c-KIT protein expression in human K562 cells at 11 uM measured after 24 hrs by Western blotting analysis relative to control; assay type: functional; details: K562, read-out: INH; procedure, shortened: as §5
[29] = test system: Quadruplex DNA; assay: Stabilization of calf thymus […] ds DNA 5-FAM-CAATCGGATCGAATTCGATCCGATTG-TAMRA-3 assessed as change in melting temperature at 1 uM incubated for 1 hr in dark condition by FRET-based melting assay; assay type: nucleic-acid assay; details: Bos taurus; procedure, shortened: as §4

ΔTm [8]: < 3 °C
ΔTm [9]: < 3 °C
ΔTm [10]: < 3 °C
ΔTm [12]: < 3 °C
ΔTm [13]: < 3 °C
ΔTm [18]: < 3 °C
Activity [19]: Active
ΔTm [29]: < 3 °C
SMILES: CN(C)CCCNC(=O)c1ccc(-n2cc(-c3ccc4oc5ccccc5c4c3)nn2)cc1
IC50 [1]: ≥ 19 µM
inhibition at 5.5 µM [2]: 3.3%
fold change (FC) [3]: 1.8
inhibition at 5.5 µM [4]: 6.2%
Activity [5]: 1%
Activity [6]: 31%
Activity [7]: 23%
inhibition at 11 µM [11]: 14%
Activity [14]: 8%
inhibition at 5.5 µM [15]: 9.5%
inhibition at 5.5 µM [16]: 7.8%
Activity [17]: inactive
inhibition at 11 µM [20]: 3%
inhibition at 5.5 µM [21]: > 1%
IC50 at 24 h [22]: ≥ 50 µM
Activity [23]: 5%
IC50 [24]: 11.7 µM
Activity [25]: 11%
inhibition at 11 µM [26]: 10.1%
inhibition at 11 µM [27]: 7.6%
inhibition at 11 µM [28]: -15.8%
